Reference: ChEMBL document CHEMBL4428087, “Synthesis and antitumor activity evaluation of quinazoline derivatives bearing piperazine-1-carbodithioate moiety at C4-position” (Bioorg Med Chem Lett, 2016)

Legend:
[1] = test system: HCT-116; test: Cell cycle arrest in human HCT116 cells assessed as accumulation at S phase at 0.1 uM after 24 hrs by propidium iodide staining based flow cytometry (reference value: 46.36 %); format: functional
Outline: (§1)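 HCT-116 cells were treated for 24 h at multiples of IC50 (1×, 1.25× or 1.5×) or at 0.1 µM, with a DMSO control. Cells were harvested, fixed in 70% ice-cold ethanol and stained with propidium iodide. DNA content was read by flow cytometry, and the percentages of cells in G0/G1, S and G2/M were calculated. Three independent experiments were run.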

[2] = test system: HCT-116; test: Cell cycle arrest in human HCT116 cells assessed as accumulation at G0/G1 phase after 24 hrs by propidium iodide staining based flow cytometry; format: functional; outline: as §1
[3] = test system: HCT-116; test: Cell cycle arrest in human HCT116 cells assessed as accumulation at G0/G1 phase at 0.1 uM after 24 hrs by propidium iodide staining based flow cytometry (reference value: 34.93 %); format: functional; outline: as §1
[4] = test system: HCT-116; test: Cell cycle arrest in human HCT116 cells assessed as accumulation at G2/M phase at 0.1 uM after 24 hrs by propidium iodide staining based flow cytometry (reference value: 16.91 %); format: functional; outline: as §1
[5] = test system: MCF7; test: Antiproliferative activity against human MCF7 cells after 72 hrs by MTS assay; format: functional, cell-based; settings: MCF7, 72 h
Outline: (§2)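 Cells were exposed to compound for 72 h. A first screen at 50 μM called a compound active at ≥50% inhibition versus vehicle-treated cells. Active compounds were then tested at various concentrations, and IC50 (concentration giving 50% proliferation inhibition) was derived. Values are mean ± SD from triplicate determinations in three independent experiments.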

[6] = test system: HCT-116; test: Antiproliferative activity against human HCT116 cells after 72 hrs by MTS assay; format: functional, cell-based; settings: HCT-116, 72 h; outline: as §2
[7] = test system: A549; test: Antiproliferative activity against human A549 cells after 72 hrs by MTS assay; format: functional, cell-based; settings: A549, 72 h; outline: as §2
[8] = test system: HCT-116; test: Cell cycle arrest in human HCT116 cells assessed as accumulation at G0/G1 phase at IC50 after 24 hrs by propidium iodide staining based flow cytometry (reference value: 34.93 %); format: functional
[9] = test system: HCT-116; test: Cell cycle arrest in human HCT116 cells assessed as accumulation at G2/M phase at IC50 after 24 hrs by propidium iodide staining based flow cytometry (reference value: 16.91 %); format: functional
[10] = test system: HCT-116; test: Cell cycle arrest in human HCT116 cells assessed as accumulation at S phase at IC50 after 24 hrs by propidium iodide staining based flow cytometry (reference value: 46.36 %); format: functional
[11] = test system: HCT-116; test: Cell cycle arrest in human HCT116 cells assessed as accumulation at S phase at 1.25 times IC50 after 24 hrs by propidium iodide staining based flow cytometry (reference value: 46.36 %); format: functional; outline: as §1
[12] = test system: HCT-116; test: Cell cycle arrest in human HCT116 cells assessed as accumulation at S phase at 1.5 times IC50 after 24 hrs by propidium iodide staining based flow cytometry (reference value: 46.36 %); format: functional; outline: as §1
[13] = test system: HCT-116; test: Cell cycle arrest in human HCT116 cells assessed as accumulation at G2/M phase at 1.5 times IC50 after 24 hrs by propidium iodide staining based flow cytometry (reference value: 16.91 %); format: functional; outline: as §1
[14] = test system: HCT-116; test: Cell cycle arrest in human HCT116 cells assessed as accumulation at G0/G1 phase at 1.5 times IC50 after 24 hrs by propidium iodide staining based flow cytometry (reference value: 34.93 %); format: functional; outline: as §1
[15] = test system: HCT-116; test: Cell cycle arrest in human HCT116 cells assessed as accumulation at sub-G1 phase after 24 hrs by propidium iodide staining based flow cytometry; format: functional; outline: as §1
[16] = test system: HCT-116; test: Cell cycle arrest in human HCT116 cells assessed as accumulation at G0/G1 phase at 1.25 times IC50 after 24 hrs by propidium iodide staining based flow cytometry (reference value: 34.93 %); format: functional; outline: as §1
[17] = test system: HCT-116; test: Cell cycle arrest in human HCT116 cells assessed as accumulation at G2/M phase at 1.25 times IC50 after 24 hrs by propidium iodide staining based flow cytometry (reference value: 16.91 %); format: functional; outline: as §1

Row | SMILES | IC50 [5] | IC50 [6] | IC50 [7] | also measured
1 | CCN(CC)CCNC(=O)c1c(C)[nH]c(/C=C2\C(=O)Nc3ccc(F)cc32)c1C [SUNITINIB] | – | – | – | Activity [1]: 33.36%; Activity [2]: Dose-dependent effect; Activity [3]: 50.07%; Activity [4]: 14.16%
2 | COc1cc2c(N3CCN(C(=S)SCC4CCCO4)CC3)ncnc2cc1OCCCN1CCCCC1 (centres undefined) | 22.7 µM | 19.2 µM | 22.8 µM | –
3 | COc1cc2c(N3CCN(C(=S)SCc4ccc(F)cc4F)CC3)ncnc2cc1OCCCN1CCCCC1 | 4.67 µM | 4.64 µM | 5.44 µM | –
4 | COc1cc2c(N3CCN(C(=S)SCc4ccccc4)CC3)ncnc2cc1OCCCN1CCCCC1 | 28 µM | 28.8 µM | 15.7 µM | –
5 | COc1cc2c(N3CCN(C(=S)SCc4ccc(F)cc4)CC3)ncnc2cc1OCCCN1CCCCC1 | 4.2 µM | 4.5 µM | 4.25 µM | –
6 | COc1cc2c(N3CCN(C(=S)SCc4c(F)c(F)c(F)c(F)c4F)CC3)ncnc2cc1OCCCN1CCCCC1 | 4.14 µM | 4.45 µM | 4.58 µM | –
7 | COc1cc2c(N3CCN(C(=S)SCc4cccnc4)CC3)ncnc2cc1OCCCN1CCCCC1 | 22.2 µM | 22.2 µM | 19.5 µM | –
8 | CCCSC(=S)N1CCN(c2ncnc3cc(OCCCN4CCCCC4)c(OC)cc23)CC1 | 10.5 µM | 8.67 µM | 8.07 µM | –
9 | COc1cc2c(N3CCN(C(=S)SC(C)C)CC3)ncnc2cc1OCCCN1CCCCC1 | 8.37 µM | 10.4 µM | 11.3 µM | –
10 | COc1cc2c(N3CCN(C(=S)SCc4ccc(F)c(F)c4)CC3)ncnc2cc1OCCCN1CCCCC1 | 3.07 µM | 5.96 µM | 4.9 µM | –
11 | COc1cc2c(N3CCN(C(=S)SCc4ccncc4)CC3)ncnc2cc1OCCCN1CCCCC1 | > 50 µM | > 50 µM | > 50 µM | –
12 | COc1cc2c(N3CCN(C(=S)SCc4ccc([N+](=O)[O-])cc4)CC3)ncnc2cc1OCCCN1CCCCC1 | 6.89 µM | 5.65 µM | 5.36 µM | –
13 | COc1cc2c(N3CCN(C(=S)SCc4ccccn4)CC3)ncnc2cc1OCCCN1CCCCC1 | 20.7 µM | 20.6 µM | 28.8 µM | –
14 | COc1cc2c(N3CCN(C(=S)SCc4ccc(C)cc4)CC3)ncnc2cc1OCCCN1CCCCC1 | 3.73 µM | 5.46 µM | 4.51 µM | –
15 | O=c1[nH]cc(F)c(=O)[nH]1 [FLUOROURACIL] | – | – | – | Activity [8]: 28.47%; Activity [9]: 8.29%; Activity [10]: 62.28%
16 | COc1cc2c(N3CCN(C(=S)SCC4CCOCC4)CC3)ncnc2cc1OCCCN1CCCCC1 | 18.4 µM | 15.1 µM | 19.1 µM | –
17 | COc1cc2c(N3CCN(C(=O)Nc4ccc(OC(C)C)cc4)CC3)ncnc2cc1OCCCN1CCCCC1 [TANDUTINIB] | 14.7 µM | 18.1 µM | 14.8 µM | –
18 | COc1cc2c(N3CCN(C(=S)SCc4ccc(Br)cc4)CC3)ncnc2cc1OCCCN1CCCCC1 | 3.93 µM | 4.52 µM | 4.31 µM | –
19 | CCSC(=S)N1CCN(c2ncnc3cc(OCCCN4CCCCC4)c(OC)cc23)CC1 | 16.6 µM | 10.3 µM | 18.4 µM | –
20 | COc1cc2c(N3CCN(C(=S)SCc4ccc(C#N)cc4)CC3)ncnc2cc1OCCCN1CCCCC1 | 10.1 µM | 8.67 µM | 9.52 µM | –
21 | COc1cc2c(N3CCN(C(=S)SCC4OCCO4)CC3)ncnc2cc1OCCCN1CCCCC1 | 29.6 µM | 23.9 µM | 24.6 µM | –
22 | COc1cc2c(N3CCN(C(=S)SCc4ccco4)CC3)ncnc2cc1OCCCN1CCCCC1 | 7.29 µM | 7.3 µM | 6.58 µM | –
23 | COc1cc2c(N3CCN(C(=S)SCC4CCCCC4)CC3)ncnc2cc1OCCCN1CCCCC1 | 3.99 µM | 4.55 µM | 4.06 µM | Activity [11]: 23.67%; Activity [8]: 44.47%; Activity [12]: 27.37%; Activity [9]: 28.74%; Activity [10]: 26.82%; Activity [2]: Dose-dependent effect; Activity [13]: 14.4%; Activity [14]: 55.8%; Activity [15]: Dose-dependent effect; Activity [16]: 50.65%; Activity [17]: 24.97%
24 | COc1ccc(CSC(=S)N2CCN(c3ncnc4cc(OCCCN5CCCCC5)c(OC)cc34)CC2)cc1 | 4.16 µM | 4.92 µM | 4.25 µM | –
25 | COc1cc2c(N3CCN(C(=S)SCc4ccc(C(=O)O)cc4)CC3)ncnc2cc1OCCCN1CCCCC1 | > 50 µM | > 50 µM | > 50 µM | –
26 | COc1cccc(CSC(=S)N2CCN(c3ncnc4cc(OCCCN5CCCCC5)c(OC)cc34)CC2)c1 | 3.86 µM | 8.01 µM | 4.58 µM | –
27 | COc1cc2c(N3CCN(C(=S)SCc4ccsc4)CC3)ncnc2cc1OCCCN1CCCCC1 | 5.17 µM | 5.64 µM | 4.84 µM | –
28 | COc1cc2c(N3CCN(C(=S)SCc4ccc(Cl)cc4)CC3)ncnc2cc1OCCCN1CCCCC1 | 3.94 µM | 8.04 µM | 4.71 µM | –
29 | COc1cc2c(N3CCN(C(=S)SC)CC3)ncnc2cc1OCCCN1CCCCC1 | 27.5 µM | 24.4 µM | 33.4 µM | –
